Measured values: ChEMBL document CHEMBL4145692, “Discovery of a Locally and Orally Active CXCL12 Neutraligand (LIT-927) with Anti-inflammatory Effect in a Murine Model of Allergic Airway Hypereosinophilia” (J Med Chem, 2018)
In brackets after ≈: the same amount, converted by molar mass. Values belong to the molecule of their own block, whether it stands above or below them. Activity calls are given as the source filed them. No cut-off for these calls is given here.

Assays:
[1] = Kinetic solubility in pH 7.4 HEPES-BSA buffer at 5 uM incubated for 24 hrs at 20 degC by HPLC method; format: physicochemical; conditions: read-out: Kinetic_solubility
Outline: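 Compound added from 10 mM DMSO stock to 5 μM in pH 7.4 HEPES-BSA buffer (1 g/L BSA), shaken 24 h at 20 °C. After centrifugation, supernatant concentration measured by HPLC against 5 and 10 μM standards.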

[2] = target: T1, Stromal cell-derived factor 1 (Homo sapiens, UniProt P48061); assay: Binding affinity to Texas Red-labelled CXCL12 (unknown origin) assessed as inhibition of CXCL12-Texas Red binding to EGFP-labeled human CXCR4 expressed in HEK293 cell membranes pre-incubated for 1 hr by FRET-based binding assay
Outline: (§1)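 HEK-293 cells stably expressing human EGFP-CXCR4, 10⁶ cells/ml in HEPES buffer pH 7.4 with 0.1% BSA, 21 °C. CXCL12-Texas Red (100 nM) was preincubated 1 h at room temperature with compound or DMSO, then added at t=150 s. FRET read as loss of EGFP emission at 510 nm (excitation 470 nm) up to equilibrium. Ki from dose-response curves.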

Mus musculus [3] = assay: Inhibition of lymphocytes infiltration in Balb/c mouse model of 8 day model of allergic eosinophilic airway inflammation at 300 nmol/kg dosed intranasally 2 hrs before ovalbumin challenge by hemocytometry; format: functional, organism-based
Outline: (§2)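 OVA/alum-sensitized Balb/c mice challenged intranasally with OVA on days 5–7. Compounds at 300 nmol/kg in 10% PBS/Cdx given intranasally 2 h before each challenge. BAL 24 h after the last challenge; eosinophils, neutrophils and lymphocytes counted by hemocytometer and differential cytospin; n=6/group.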

[4] = Chemical stability in pH 7.4 PBS/Cdx buffer assessed as parent compound remaining at 10 uM incubated for 24 hrs by RP-HPLC method; format: physicochemical; conditions: read-out: Stability
Outline: (§3)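 Compound diluted from DMSO stock to 10 μM final (1% DMSO) in PBS pH 7.4, or in PBS with 10% w/w (2-hydroxypropyl)-β-cyclodextrin. Sampled at t0, 2, 4, 6 and 24 h and injected directly onto RP-HPLC. Percent remaining relative to t0 from peak area.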

[5] = Thermodynamic solubility in pH 7.4 PBS/Cdx buffer incubated for 24 hrs at 22 degC by HPLC method; format: physicochemical; conditions: read-out: Therm_solubility
Outline: (§4)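 Powder dissolved to saturation in pH 7.4 PBS (100 mM sodium phosphate, 150 mM NaCl), or in PBS with 10% Cdx, and shaken 24 h. After centrifugation, supernatant quantified by HPLC against a per-compound calibration line prepared from the DMSO stock.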

Mus musculus [6] = assay: Inhibition of eosinophil infiltration in Balb/c mouse model of 8 day model of allergic eosinophilic airway inflammation at 300 nmol/kg dosed intranasally 2 hrs before ovalbumin challenge by hemocytometry; format: functional; conditions: for inhibition in vivo at 0.3 µmol/kg: inhaled or nasal; outline: as §2
Mus musculus [7] = assay: Inhibition of macrophages infiltration in Balb/c mouse model of 8 day model of allergic eosinophilic airway inflammation at 300 nmol/kg dosed intranasally 2 hrs before ovalbumin challenge by hemocytometry; format: functional, organism-based
[8] = Thermodynamic solubility in pH 7.4 PBS buffer incubated for 24 hrs at 22 degC by HPLC method; format: physicochemical; conditions: read-out: Therm_solubility; outline: as §4
[9] = Chemical stability in pH 7.4 PBS buffer assessed as parent compound remaining at 10 uM incubated for 24 hrs by RP-HPLC method; format: physicochemical; conditions: read-out: Stability; outline: as §3
[10] = target: T1, Stromal cell-derived factor 1; assay: Binding affinity to Texas Red-labelled CXCL12 (unknown origin) assessed as inhibition of CXCL12-Texas Red binding to EGFP-labeled human CXCR4 expressed in HEK293 cell membranes at 30 uM pre-incubated for 1 hr by FRET-based binding assay; outline: as §1

T1 sequence (P48061 whole entry): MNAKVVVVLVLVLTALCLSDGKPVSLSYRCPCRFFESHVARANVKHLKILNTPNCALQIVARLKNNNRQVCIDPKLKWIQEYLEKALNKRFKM

SMILES: COc1cc(/C=C/C(=O)c2cccc(Cl)c2Cl)ccc1O
solubility kinetic at 24 h, 5 µM [1]: > 5 µM
Ki [2]: 357 nM

SMILES: COc1cccc(/C=C/C(=O)c2ccc(Cl)cc2)c1
solubility kinetic at 24 h, 5 µM [1]: 0.36 µM (≈ 0.0982 µg/mL)
Ki [2]: > 10000 nM

SMILES: O=C(/C=C/c1ccc(O)cc1)c1ccc(Cl)cc1
solubility kinetic at 24 h, 5 µM [1]: > 5 µM
Ki [2]: 625 nM

SMILES: CNc1nc(-c2ccc(Cl)cc2)cc(-c2ccc(O)c(OC)c2)n1
solubility kinetic at 24 h, 5 µM [1]: > 5 µM
Ki [2]: > 10000 nM

SMILES: COc1cc(C2CC(c3ccc(Cl)cc3)=NN2C(C)=O)ccc1O (stereo not drawn)
solubility kinetic at 24 h, 5 µM [1]: > 5 µM
Ki [2]: > 10000 nM

SMILES: COc1cc(/C=C/C(=O)c2cc(Cl)ccc2Cl)ccc1O
solubility kinetic at 24 h, 5 µM [1]: > 5 µM
Ki [2]: 53 nM

SMILES: COc1cc(/C=C/C(=O)c2ccc(Cl)cc2F)ccc1O
solubility kinetic at 24 h, 5 µM [1]: > 5 µM
Ki [2]: 107 nM

SMILES: COc1cc(/C=C/C(=O)c2cccnc2)ccc1O
solubility kinetic at 24 h, 5 µM [1]: > 5 µM
Ki [2]: > 10000 nM

SMILES: COc1cc(-c2cc(-c3ccc(Cl)cc3)n[nH]2)ccc1O
Ki [2]: > 10000 nM

SMILES: COc1cc(CCC(=O)c2ccc(Cl)cc2)ccc1O
Ki [2]: > 10000 nM

SMILES: COc1cc(/C(C)=C/C(=O)c2ccc(Cl)cc2)ccc1O
solubility kinetic at 24 h, 5 µM [1]: 2.6 µM (≈ 0.787 µg/mL)
Ki [2]: > 10000 nM

SMILES: COCOc1ccc(/C=C/C(=O)c2ccc(Cl)cc2O)cc1OC
inhibition (Mus musculus [3]): inactive
inhibition (Mus musculus [7]): inactive

SMILES: Cl.NCCOCCOc1cc(/C=C/C(=O)c2ccc(Cl)cc2)ccc1O
solubility kinetic at 24 h, 5 µM [1]: > 5 µM
Ki [2]: 1070 nM

SMILES: COc1cc(-c2cc(-c3ccc(Cl)cc3)nc(N)n2)ccc1O
solubility kinetic at 24 h, 5 µM [1]: > 5 µM
Ki [2]: > 10000 nM

SMILES: COc1cc(-c2cc(-c3ccc(Cl)cc3)nc(C)n2)ccc1O
solubility kinetic at 24 h, 5 µM [1]: > 5 µM
Ki [2]: 1680 nM

SMILES: COc1cc(/C=C/C(=O)c2ccc(C(F)(F)F)cc2)ccc1O
solubility kinetic at 24 h, 5 µM [1]: > 5 µM
Ki [2]: 1070 nM

SMILES: O=C(/C=C/c1ccc2c(c1)OCCO2)c1ccc(Cl)cc1
solubility kinetic at 24 h, 5 µM [1]: > 5 µM
Ki [2]: 1380 nM

SMILES: Cl.NCCOCCOc1cc(/C=C2\Cc3cc(Cl)ccc3C2=O)ccc1O
inhibition (Mus musculus [3]): inactive
solubility kinetic at 24 h, 5 µM [1]: > 5 µM
inhibition (Mus musculus [7]): inactive
Ki [2]: 496 nM

SMILES: Cl.NCCOCCOCCOc1cc(/C=C/C(=O)c2ccc(Cl)cc2)ccc1O
solubility kinetic at 24 h, 5 µM [1]: > 5 µM
Ki [2]: 475 nM

SMILES: COc1cc(/C=C/C(=O)c2c(Cl)cccc2Cl)ccc1O
solubility kinetic at 24 h, 5 µM [1]: > 5 µM
Ki [2]: 71 nM

SMILES: COc1cc(/C=C/C(=O)c2ccc(C(=O)O)cc2)ccc1O
solubility kinetic at 24 h, 5 µM [1]: > 5 µM
Ki [2]: 5350 nM

SMILES: COc1cc(C2CC(c3ccc(Cl)cc3)=NN2)ccc1O (stereo not drawn)
inhibition (Mus musculus [3]): inactive
remaining at 24 h, 10 µM [4]: 98%
solubility thermodynamic at 24 h [5]: > 3000 µM
solubility kinetic at 24 h, 5 µM [1]: > 5 µM
inhibition in vivo at 0.3 µmol/kg (Mus musculus [6]): 39%
inhibition (Mus musculus [7]): inactive
solubility thermodynamic at 24 h [8]: 34.6 µM (≈ 10.5 µg/mL)
Ki [2]: 107 nM
remaining at 24 h, 10 µM [9]: 78%

SMILES: COc1cc(/C=C/C(=O)c2ccc(Cl)cc2)ccc1[N+](=O)[O-]
solubility kinetic at 24 h, 5 µM [1]: > 5 µM
Ki [2]: > 10000 nM

SMILES: COc1cc(/C=C2\Oc3cc(Cl)ccc3C2=O)ccc1O
remaining at 24 h, 10 µM [4]: 100%
solubility thermodynamic at 24 h [5]: 330 µM (≈ 99.9 µg/mL)
solubility kinetic at 24 h, 5 µM [1]: > 5 µM
inhibition (Mus musculus [6]): inactive
solubility thermodynamic at 24 h [8]: 1.9 µM (≈ 0.575 µg/mL)
Ki [2]: 203 nM
remaining at 24 h, 10 µM [9]: 100%

SMILES: COc1cc(/C=C2\COc3cc(Cl)ccc3C2=O)ccc1O
remaining at 24 h, 10 µM [4]: 100%
solubility thermodynamic at 24 h [5]: 933 µM (≈ 296 µg/mL)
solubility kinetic at 24 h, 5 µM [1]: > 5 µM
inhibition (Mus musculus [6]): inactive
solubility thermodynamic at 24 h [8]: 0.5 µM (≈ 0.158 µg/mL)
Ki [2]: 357 nM
remaining at 24 h, 10 µM [9]: 100%

SMILES: COc1cc(/C=C/C(=O)c2ccccc2Cl)ccc1O
solubility kinetic at 24 h, 5 µM [1]: > 5 µM
Ki [2]: 107 nM

SMILES: O=C(/C=C/c1ccc(O)c(C(=O)O)c1)c1ccc(Cl)cc1
solubility kinetic at 24 h, 5 µM [1]: > 5 µM
Ki [2]: > 10000 nM

SMILES: COc1cc(/C=C/C(=O)c2ccncc2)ccc1O
solubility kinetic at 24 h, 5 µM [1]: > 5 µM
Ki [2]: > 10000 nM

SMILES: COc1cc(/C=C2\Cc3cc(Cl)ccc3C2=O)ccc1O
solubility kinetic at 24 h, 5 µM [1]: 0.88 µM (≈ 0.265 µg/mL)
Ki [2]: 107 nM

SMILES: COc1cc(/C=C/C(=O)c2ccc(Cl)cc2Cl)ccc1O
solubility kinetic at 24 h, 5 µM [1]: > 5 µM
Ki [2]: 48 nM

The next lines start with results.

solubility kinetic at 24 h, 5 µM [1]: > 5 µM
Ki [2]: 430 nM
SMILES: COc1cc(/C=C/C(=O)c2ccc(F)cc2)ccc1O

remaining at 24 h, 10 µM [4]: 100%
solubility thermodynamic at 24 h [5]: 319 µM (≈ 121 µg/mL)
solubility kinetic at 24 h, 5 µM [1]: > 5 µM
solubility thermodynamic at 24 h [8]: 1.2 µM (≈ 0.456 µg/mL)
Ki [2]: 107 nM
remaining at 24 h, 10 µM [9]: 100%
SMILES: COc1cc(/C=C/C(=O)c2ccc(I)cc2)ccc1O
inhibition (Mus musculus [3]): inactive
inhibition in vivo at 0.3 µmol/kg (Mus musculus [6]): 36%
inhibition (Mus musculus [7]): inactive

solubility kinetic at 24 h, 5 µM [1]: 1.92 µM (≈ 0.569 µg/mL)
Ki [2]: 25 nM
SMILES: COc1cc(/C=C/C(=O)c2ccc(C(C)C)cc2)ccc1O

solubility kinetic at 24 h, 5 µM [1]: > 5 µM
Ki [2]: 350 nM
SMILES: O=C(/C=C/c1ccc(O)c(O)c1)c1ccc(Cl)cc1

solubility kinetic at 24 h, 5 µM [1]: > 5 µM
Ki [2]: > 10000 nM
SMILES: COc1ccc(/C=C/C(=O)c2ccc(Cl)cc2)cc1O

solubility kinetic at 24 h, 5 µM [1]: > 5 µM
Ki [2]: 285 nM
SMILES: COc1cc(/C=C/C(=O)c2ccc(C)cc2)ccc1O

solubility kinetic at 24 h, 5 µM [1]: > 5 µM
Ki [2]: > 10000 nM
SMILES: COc1ccc(/C=C/C(=O)c2ccc(Cl)cc2)cc1OC

solubility kinetic at 24 h, 5 µM [1]: > 5 µM
inhibition [10]: 25%
SMILES: COc1cc(/C=C/C(=O)c2cccc(Cl)c2)ccc1O

solubility kinetic at 24 h, 5 µM [1]: > 5 µM
Ki [2]: > 5000 nM
SMILES: COc1cc(/C=C(\C)C(=O)c2ccc(Cl)cc2)ccc1O

solubility kinetic at 24 h, 5 µM [1]: > 5 µM
Ki [2]: 714 nM
SMILES: COc1cc(/C=C/C(=O)c2ccc(Cl)c(Cl)c2)ccc1O

solubility kinetic at 24 h, 5 µM [1]: > 5 µM
Ki [2]: > 10000 nM
SMILES: COc1cc(/C=C/C(=N/O)c2ccc(Cl)cc2)ccc1O

solubility kinetic at 24 h, 5 µM [1]: > 5 µM
Ki [2]: 44 nM
SMILES: COc1cc(/C=C/C(=O)c2ccc(Br)cc2)ccc1O

solubility kinetic at 24 h, 5 µM [1]: > 5 µM
Ki [2]: > 10000 nM
SMILES: COc1cc(/C=C/C(=O)c2ccc(Cl)cc2)ccc1N

remaining at 24 h, 10 µM [4]: 100%
solubility thermodynamic at 24 h [5]: > 5000 µM
solubility kinetic at 24 h, 5 µM [1]: > 5 µM
solubility thermodynamic at 24 h [8]: 4.2 µM
Ki [2]: 357 nM
remaining at 24 h, 10 µM [9]: 100%
SMILES: Cl.NCCOc1cc(/C=C/C(=O)c2ccc(Cl)cc2)ccc1O
inhibition (Mus musculus [3]): inactive
inhibition (Mus musculus [6]): inactive
inhibition (Mus musculus [7]): inactive

solubility kinetic at 24 h, 5 µM [1]: > 5 µM
Ki [2]: > 10000 nM
SMILES: COc1cc(C(=O)/C=C/c2ccc(Cl)cc2)ccc1O

solubility kinetic at 24 h, 5 µM [1]: > 5 µM
Ki [2]: 1780 nM
SMILES: COc1ccc(C(=O)/C=C/c2ccc(O)c(OC)c2)cc1
